# Reference: paper PMC10749586 (Nature, 2023)
# Like-named read-outs stand apart in the source and are kept apart here.
# Columns and labels:
# [1] = system: MYC, p21, FOXO3, BCL6, BRD4 protein levels; settings: BET/BRD4 inhibitor; cited from earlier work
# KARPAS422 cells [2] = assay: Cell viability; assay type: cell-based, human; settings: for fold less-effective cell killing than TCIP1: JQ1 and BI3812 added separately or together, 72 h
# DLBCL cell lines = assay: Cell viability; assay type: cell-based, human; settings: titrated against constant TCIP1 that kills 50–95% of cells within 72 h
# OCILY19 cells = assay: Cell viability of OCILY19 cells; assay type: cell-based, human; settings: OCILY19, no detectable BCL6
# [3] = system: BRD4 / Pol II / H3K27ac chromatin occupancy; assay: ChIP-seq; assay type: cell-based, human
# Procedure, shortened: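 KARPAS422 cells (30 million) received test compound or DMSO, then were crosslinked with 1% formaldehyde for 12 min and quenched with 0.125 M glycine. Nuclei were prepared and immunoprecipitated overnight at 4 °C. Chromatin input was 50 µg for Pol II Ser2/Ser5 phos and 25 µg for H3K27ac, with Drosophila spike-in. Differential peaks: Wald test, Benjamini–Hochberg, padj ≤ 0.05, |log2| ≥ 0.5.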
# [4] = system: KARPAS422 cells gene expression; assay: RNA sequencing in KARPAS422 cells; assay type: cell-based, human
# [5] = molecular target: BRD4(BD1)-TCIP1-BCL6(BTB) ternary complex (Homo sapiens, UniProt O60885+P41182, C67R/C84N/C8Q); assay: Biolayer interferometry of ternary complex; assay type: binding
# Procedure, shortened: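 Biolayer interferometry used biotinylated BCL6(BTB)-AviTag (100 nM) loaded on streptavidin tips. Wells held tag-cleaved BRD4(BD1) (50 µM, excess) with test compound titrated from 5.5 nM to 12 µM, at 25 °C. Steps were 300 s association, 300 s dissociation and 30 s baseline. Off-rate came from dissociation curves at 7–8 doses, n = 3 independent replicates, mean ± s.d.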
# SUDHL5 cells = assay: Cell viability in SUDHL5 cells with or without serum starvation; assay type: cell-based, human
# Procedure, shortened: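 SUDHL5 cells were arrested in G0/G1 by serum starvation, or left unstarved, before test compound addition. Viability was read with PrestoBlue resazurin reagent (1.5 h, fluorescence 560/590 nm). Signal was background-subtracted and normalized to DMSO-treated cells. n = 3 biological replicates, mean ± s.d.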
# KARPAS422 cells [6] = assay: Annexin V apoptosis assay; assay type: cell-based, human
# Procedure, shortened: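 KARPAS422 cells (500,000, plated at 1 M ml−1) were exposed to test compound for the stated times and doses, then harvested on ice and washed twice. They were stained with 7-AAD plus FITC-annexin V for 15 min at room temperature and read immediately by flow cytometry. Gates came from single-stain and no-stain controls. Kinetics used 2–6 biological replicates, mean ± s.d.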
# BCL6 reporter = BCL6 reporter assay in KARPAS422 cells; assay type: cell-based, human; settings: read-out: EC50 of BCL6 reporter activation, 8 h
# Procedure, shortened: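 KARPAS422 cells were lentivirally transduced with the BCL6 reporter construct and selected. They were then treated with test compound for 8 h, washed in 2.5% FBS/PBS, stained with 7-AAD (1:250 v/v) for live/dead and analysed by flow cytometry. A GFP-positive gate was set from non-transduced cells. The FITC histogram area past threshold, over live cells, was normalized to DMSO.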
# [7] = Mouse tolerability and pharmacokinetic study; assay type: in vivo; settings: 10 mg kg^−1 i.p. once daily for 5 days, C57BL/6 mice
# BRD4(BD1) = BRD4(BD1) (Homo sapiens, UniProt O60885); assay: ITC binary titration, TCIP1 and BRD4; assay type: binding; settings: read-out: Kd of BRD4-TCIP1 (binary)
# [8] = system: MYC, p21, FOXO3, BCL6, BRD4 protein levels; assay: Western blots of target proteins in DLBCL cells; assay type: cell-based, human
# Procedure, shortened: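 Cells plated at 1 M ml−1 were treated with test compound (e.g., 20 h in KARPAS422). Two million cells were lysed on ice in RIPA (pH 8, 1% SDS, 1 mM DTT) with benzonase for 20 min. Lysates were cleared at 14,000g for 10 min at 4 °C and quantified by Bradford. Immunoblots probed BCL6, BRD4, BCL2, p53, MYC, FOXO3 and p21, with GAPDH as loading control.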
# [9] = system: primary human tonsillar lymphocytes; assay: Cell viability of primary human tonsillar lymphocytes; assay type: cell-based; settings: read-out: EC50 of cell viability, 72 h
# KARPAS422 cells [10] = assay: Cell cycle and TUNEL analysis; assay type: cell-based, human; settings: cell-cycle analysis with TUNEL; 100 nM, 24 h
# [11] = 2 h, 10 nM, out of 51,678 consensus peaks
compound,measurement,setting,value
Cc1sc2c(c1C)C(c1ccc(Cl)cc1)=N[C@@H](CC(=O)OC(C)(C)C)c1nnc(C)n1-2 [JQ1],drug level at which MYC expression is reduced,[1],500 nM
same,fold less-effective cell killing than TCIP1,KARPAS422 cells [2],"100–1,000 fold"
same,rescue of TCIP1-induced cell death by competitive titration,DLBCL cell lines,prevented death by TCIP1
CNC(=O)COc1cc2cc(Nc3nc(N4CCC(C(=O)N(C)C)CC4)ncc3Cl)cc(OC)c2n(C)c1=O [BI3812],fold less-effective cell killing than TCIP1,KARPAS422 cells [2],"100–1,000 fold"
same,rescue of TCIP1-induced cell death by competitive titration,DLBCL cell lines,prevented death by TCIP1
CNC(=O)COc1cc2cc(Nc3nc(N4CCC(C(=O)NCCCCCCCNC(=O)C[C@@H]5N=C(c6ccc(Cl)cc6)c6c(sc(C)c6C)-n6c(C)nnc65)CC4)ncc3Cl)cc(OC)c2n(C)c1=O [TCIP1],response in cell viability,OCILY19 cells,little or no response compared with controls
same,H3K27ac peaks decreased,[3]; [11],70 peaks
same,H3K27ac peaks increased,[3]; [11],126 peaks
same,increase of BRD4 binding over genomic BCL6-binding sites,[3]; ChIP-seq,50%
same,BRD4 levels increase at promoters of upregulated genes,"[3]; ChIP-seq, 1 h of TCIP1 addition",approximately 150%
same,number of genes induced at early timepoints,"[4]; 10 nM, 1, 2 and 4 h, KARPAS422",approximately 140 genes
same,number of genes with increased expression,"[4]; 10 nM, 20 h, KARPAS422","1,654 genes"
same,number of genes with reduced expression,"[4]; 10 nM, 20 h, KARPAS422","1,347 genes"
same,time to upregulation of the long isoform of BCL6 mRNA,"[4]; RT-qPCR, 10 nM",1 to 2 h
same,EC50,"KARPAS422 cells [2]; read-out: EC50 of cell viability, KARPAS422, 72 h after addition of drug",1.3 nM
same,off-rate of ternary complex,[5],26 ms^−1
same,EC50,"SUDHL5 cells; read-out: EC50 of cell viability after G0/G1 arrest, SUDHL5, serum starvation",0.25 nM
same,EC50,"SUDHL5 cells; read-out: EC50 of cell viability without arrest, SUDHL5, no serum starvation",3.2 nM
same,time to detectable apoptosis,KARPAS422 cells [6],4 to 8 h
same,EC50,BCL6 reporter,5 nM
same,body weight change,[7],no significant changes in mouse body weight
same,histology (haematoxylin and eosin) of lung and spleen,[7],did not reveal noticeable abnormalities
same,Kd,BRD4(BD1),5080 nM
same,time to FOXO3 activation,[8]; 10 nM,≤ 2 h
same,effect on BRD4 protein levels,"[8]; 20 h, KARPAS422",did not change substantially
same,time to reduction of MYC protein levels,[8]; after addition of drug,≤ 2 h
same,concentration from which MYC levels are reduced,"[8]; western blot, DLBCL cells",less than 1 nM
same,concentration that activates FOXO3,"[8]; western blot, DLBCL cells",0.5 nM
same,concentration inducing the BCL6L isoform,"[8]; western blot, Fig. 4k",≤ 1 nM
same,EC50,[9],~210 nM
same,cell-cycle effect,KARPAS422 cells [10],induced both a G1/S and G2/M block in the cell cycle
